According to paper PMC7175782 (Bioconjugate chemistry, 2018):

System: TAR RNA
Assay: Direct binding of ligands to TAR by ESI-MS under nondenaturing conditions
Design: species or system HIV-1
Details: 1 μM TAR, 10 μM ligand (1:10), 150 mM ammonium acetate
How it was run: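 Nondenaturing ESI-MS of HIV-1 TAR RNA (1 μM) mixed with test compound (10 μM, 1:10 molar ratio) in 150 mM ammonium acetate. Species assigned from monoisotopic masses. Free and bound RNA were quantified from relative abundances, expressed as percentages and compared to assess binding.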

Row | Compound | binding stoichiometry of TAR complexes (ligand:TAR)
1 | CC(NC(=O)C(N)CCCN)C(=O)Nc1ccc2c(c1)C(=O)c1ccc(NC(=O)C(C)NC(=O)C(N)CCCN)cc1C2=O.O=C(O)C(F)(F)F.O=C(O)C(F)(F)F.O=C(O)C(F)(F)F.O=C(O)C(F)(F)F [D-4g, N,N ′-(1,1′-(9,10-Dioxo-9,10-dihydroanthracene-2,6-diyl)-bis(azanediyl)bis(1-oxo-propane-2,1-diyl))bis(2,5-diaminopentanamide)-tetra-trifluoroacetate] | up to 3 equiv of ligand
2 | C[C@H](NC(=O)C(N)CCCCN)C(=O)Nc1ccc2c(c1)C(=O)c1ccc(NC(=O)[C@H](C)NC(=O)C(N)CCCCN)cc1C2=O.O=C(O)C(F)(F)F.O=C(O)C(F)(F)F.O=C(O)C(F)(F)F.O=C(O)C(F)(F)F (stereo partly drawn) [D-4h, N,N′-(2S,2′S)-1,1′-(9,10-Dioxo-9,10-dihydro-anthracene-2,6-diyl)bis(azanediyl)-bis(1-oxopropane-2,1-diyl)bis(2,6-diaminohexanamide)-tetra-trifluoroacetate] | up to 4 equiv of ligand
